In ChEMBL document CHEMBL4152216, “Syntheses and anti-pancreatic cancer activities of rakicidin A analogues” (Eur J Med Chem, 2018):

Experiments:
Danio rerio = experiment: Toxicity in zebrafish xenografted with human PANC1 cells at 50 uM after 2 days by fluorescence microscopy; format: organism-based; conditions: 48 h
PANC-1 [1] = experiment: Inhibition of cancer stem cell population of human PANC1 cells assessed as CD24+/CD44+/ESA+ cell population level at 0.15 uM after 48 hrs by flow cytometric analysis (reference value: 1.7%); format: functional; parameters: scale not given: the % may be the effect or the level left
ASPC1 [2] = experiment: Potency index, ratio of […] for rakicidin A to IC50 for test compound for cytotoxicity against human Aspc-1 cells after 72 hrs under hypoxic condition by MTT assay; format: functional
PANC-1 [3] = experiment: Antitumor activity against human PANC1 cells xenografted in zebrafsh yolk assessed as tumor growth inhibition at 0.5 uM after 2 days by fluorescence microscopy; format: functional
Method in brief: (§1)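 About 300 PANC-1 cells were microinjected into the yolk of 2 dpf wild-type AB zebrafish, which were held at 35 °C to 3 dpf. Fish were then randomized to 6-well plates, 30 per well, and dosed once with compound at 0.005–50 µM. Gemcitabine 66.7 µM served as positive control and 10% aqueous castor oil as blank. After 2 days at 35 °C, 15 fish per group were imaged by fluorescence microscopy. Inhibition (%) = (1 − S(sample)/S(blank)) × 100, mean ± SEM, n = 15.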

PANC-1 [4] = experiment: Antitumor activity against human PANC1 cells xenografted in zebrafsh yolk assessed as tumor growth inhibition at 5 uM after 2 days by fluorescence microscopy; format: functional; method in brief: as §1
ASPC1 [5] = experiment: Cytotoxicity against human Aspc-1 cells after 72 hrs under normoxic condition by MTT assay; format: functional, cell-based; conditions: ASPC1, 72 h
Method in brief: (§2)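 PANC-1, PATU8988T and ASPC-1 cells were grown in DMEM with 10% FBS at 37 °C and 5% CO2, then seeded at 4000 cells/well. Compounds were added at various concentrations after 6 h. Normoxic plates stayed at 37 °C, 5% CO2. Hypoxic plates went into a chamber purged 10 min with 5% CO2/1% O2/94% N2, sealed, at 37 °C. After 72 h, MTT was added for 4 h, formazan dissolved in DMSO and read at 570 nm. IC50 is the mean ± SD of three independent experiments.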

PANC-1 [6] = experiment: Antitumor activity against human PANC1 cells xenografted in zebrafsh yolk assessed as tumor growth inhibition at 0.005 uM after 2 days by fluorescence microscopy; format: functional; method in brief: as §1
PaTu 8988t [7] = experiment: Cytotoxicity against human PA-TU-8988T cells after 72 hrs under hypoxic condition by MTT assay; format: functional, cell-based; method in brief: as §2
PaTu 8988t [8] = experiment: Selectivity index, ratio of IC50 against human PA-TU-8988T cells under normoxic condition to IC50 for human PA-TU-8988T cells under hypoxic condition; format: functional
Method in brief: (§3)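 Hypoxic selectivity index is IC50 (normoxia)/IC50 (hypoxia). Both IC50s come from the 72 h MTT assay in the same cell line, run under normoxia (37 °C, 5% CO2) or a sealed 1% O2/5% CO2/94% N2 chamber, each the mean of three independent experiments.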

PANC-1 [9] = experiment: Selectivity index, ratio of IC50 against human PANC1 cells under normoxic condition to IC50 for human PANC1 cells under hypoxic condition; format: functional; method in brief: as §3
PANC-1 [10] = experiment: Antitumor activity against human PANC1 cells xenografted in zebrafsh yolk assessed as tumor growth inhibition at 50 uM after 2 days by fluorescence microscopy; format: functional; method in brief: as §1
ASPC1 [11] = experiment: Selectivity index, ratio of IC50 against human Aspc-1 cells under normoxic condition to IC50 for human Aspc-1 cells under hypoxic condition; format: functional; method in brief: as §3
ASPC1 [12] = experiment: Cytotoxicity against human Aspc-1 cells after 72 hrs under hypoxic condition by MTT assay; format: functional, cell-based; conditions: ASPC1, 72 h; method in brief: as §2
PANC-1 [13] = experiment: Antitumor activity against human PANC1 cells xenografted in BALB/c nude mouse assessed as reduction in tumor initiating cell frequency at 0.1 to 0.25 uM measured after 7 days; format: functional
Method in brief: (§4)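 PANC-1 cells were treated in vitro with compound (ADR at 0.5 µM) for 48 h, collected, and injected subcutaneously at limiting cell doses into 5-week-old female BALB/c nude mice. Tumor formation rate was scored after 7 days. Tumor-initiating frequency was derived by limiting-dilution analysis with Poisson statistics against vehicle.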

PANC-1 [14] = experiment: Cytotoxicity against human PANC1 cells after 72 hrs under hypoxic condition by MTT assay; format: functional, cell-based; conditions: PANC-1, 72 h; method in brief: as §2
PANC-1 [15] = experiment: Antitumor activity against human PANC1 cells xenografted in zebrafsh yolk assessed as tumor growth inhibition at 0.05 uM after 2 days by fluorescence microscopy; format: functional; method in brief: as §1
PANC-1 [16] = experiment: Inhibition of tumorsphere formation in human PANC1 cells assessed as reduction in number of tumor spheres at 0.25 uM after 7 days; format: functional
Method in brief: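 Tumorsphere formation: single-cell PANC-1 suspensions were plated in ultra-low-attachment wells at 2,000 cells/mL in Complete MammoCult medium, with compound at 0.25 µM. Tumorspheres were counted after 7 days. Three repeats, mean ± SEM.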

PaTu 8988t [17] = experiment: Cytotoxicity against human PA-TU-8988T cells after 72 hrs under normoxic condition by MTT assay; format: functional, cell-based; method in brief: as §2
[18] = molecular target: T1, Aldehyde dehydrogenase, mitochondrial (Homo sapiens) (UniProt P05091); experiment: Inhibition of ALDH in human PANC1 cells assessed as aldefluor positive cells at 0.2 uM after 72 hrs by aldefluor assay (reference value: 12.5%); format: cell-based; parameters: scale not given: the % may be the effect or the level left
T1 sequence (whole entry): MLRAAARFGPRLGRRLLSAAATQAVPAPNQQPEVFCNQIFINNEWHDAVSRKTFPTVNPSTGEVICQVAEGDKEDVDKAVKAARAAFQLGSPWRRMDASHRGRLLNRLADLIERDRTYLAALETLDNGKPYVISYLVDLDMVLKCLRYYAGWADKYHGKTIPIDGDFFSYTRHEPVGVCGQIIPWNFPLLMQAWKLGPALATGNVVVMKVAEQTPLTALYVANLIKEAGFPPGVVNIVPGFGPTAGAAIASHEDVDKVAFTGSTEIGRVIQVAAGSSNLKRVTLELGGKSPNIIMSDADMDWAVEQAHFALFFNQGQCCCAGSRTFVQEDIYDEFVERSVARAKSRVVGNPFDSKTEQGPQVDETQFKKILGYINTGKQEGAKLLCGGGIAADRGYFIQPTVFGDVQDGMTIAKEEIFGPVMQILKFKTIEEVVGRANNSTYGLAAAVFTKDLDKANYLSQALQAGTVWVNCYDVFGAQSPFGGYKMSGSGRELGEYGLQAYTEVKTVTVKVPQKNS
Method in brief: (§5)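 PANC-1 cells were seeded at 5×10^4 cells/well and exposed after 6 h to compound (0.2 µM; ADR 0.5 µM) for 72 h. Living cells were suspended in assay buffer and incubated with Aldefluor substrate for 60 min at 37 °C. A parallel sample received substrate plus the ALDH inhibitor DEAB as negative control. Readout was percentage of ALDH+ cells, mean ± SEM, n = 3.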

PANC-1 [19] = experiment: Cytotoxicity against human PANC1 cells after 72 hrs under normoxic condition by MTT assay; format: functional, cell-based; conditions: PANC-1, 72 h; method in brief: as §2
[20] = molecular target: T1, Aldehyde dehydrogenase, mitochondrial (Homo sapiens); experiment: Inhibition of ALDH in human PANC1 cells assessed as aldefluor positive cells at 0.2 uM after 72 hrs in presence of DEAB by aldefluor assay (reference value: 0.455%); format: cell-based; parameters: scale not given: the % may be the effect or the level left; method in brief: as §5
PANC-1 [21] = experiment: Antitumor activity against human PANC1 cells xenografted in zebrafsh yolk assessed as tumor growth inhibition at 66.7 uM after 2 days by fluorescence microscopy; format: functional; method in brief: as §1
[22] = molecular target: T1, Aldehyde dehydrogenase, mitochondrial (Homo sapiens); experiment: Inhibition of ALDH in human PANC1 cells assessed as aldefluor positive cells at 0.5 uM after 72 hrs in presence of DEAB by aldefluor assay (reference value: 0.455%); format: cell-based; parameters: scale not given: the % may be the effect or the level left; method in brief: as §5
[23] = molecular target: T1, Aldehyde dehydrogenase, mitochondrial (Homo sapiens); experiment: Inhibition of ALDH in human PANC1 cells assessed as aldefluor positive cells at 0.5 uM after 72 hrs by aldefluor assay (reference value: 12.5%); format: cell-based; parameters: scale not given: the % may be the effect or the level left; method in brief: as §5
PANC-1 [24] = experiment: Increase in tumor initiating cell frequency in human PANC1 cells xenografted in BALB/c nude mouse at 0.5 uM measured after 7 days; format: cell-based; conditions: in vivo, 168 h; method in brief: as §4

Compound | Activity (Danio rerio) | Activity (PANC-1 [1]) | TGI (PANC-1 [3]) | TGI (PANC-1 [4]) | IC50 (ASPC1 [5]) | TGI (PANC-1 [6]) | IC50 (PaTu 8988t [7]) | Ratio IC50 (PaTu 8988t [8]) | Ratio IC50 (PANC-1 [9]) | TGI (PANC-1 [10]) | Ratio IC50 (ASPC1 [11]) | IC50 (ASPC1 [12]) | fold change (FC) (PANC-1 [13]) | IC50 (PANC-1 [14]) | TGI (PANC-1 [15]) | fold change (FC) (PANC-1 [16]) | IC50 (PaTu 8988t [17]) | Activity [18] | IC50 (PANC-1 [19]) | Activity [20] | further results
C=C1/C=C/C(=O)N(C)CC(=O)N[C@@H](CC(=O)NC2CC2)C(=O)O[C@@H]([C@H](C)CCCCCCCCCCCCCC)[C@H](C)C(=O)N1 | Non-Toxic | 0.5% | 5% | 22% | 270 nM | 15% | 24 nM | 8.3 | 5.25 | 45% | 12.27 | 22 nM | 19 | 24 nM | 10% | 8.7 | 200 nM | 5.84% | 130 nM | 0.746% | Ratio IC50 (ASPC1 [2]): 4
C=C1/C=C/C(=O)N(C)CC(=O)NCC(=O)O[C@@H]([C@H](C)CCCCCCCCCCCCCC)[C@H](C)C(=O)N1 | Non-Toxic | – | 6% | 26% | 4170 nM | 14% | 440 nM | 5.67 | 7.93 | 47% | 8.6 | 490 nM | – | 310 nM | -2% | – | 2470 nM | – | 2480 nM | – | –
C=C1/C=C/C(=O)N(C)CC(=O)N[C@@H]([C@H](O)C(N)=O)C(=O)O[C@@H]([C@H](C)CCCCCCCCCCCC(C)C)[C@H](C)C(=O)N1 | – | 0.43% | – | – | 680 nM | – | 33 nM | 7.54 | 5.24 | – | 8.4 | 82 nM | 4.7 | 42 nM | – | 4 | 240 nM | 0.46% | 220 nM | 0.544% | –
Nc1ccn([C@@H]2O[C@H](CO)[C@@H](O)C2(F)F)c(=O)n1 [GEMCITABINE] | – | 1.4% | – | – | – | – | – | – | 0.24 | – | – | – | – | 1700 nM | – | – | – | – | 400 nM | – | TGI (PANC-1 [21]): 55%
COc1cccc2c1C(=O)c1c(O)c3c(c(O)c1C2=O)C[C@@](O)(C(=O)CO)C[C@@H]3O[C@H]1C[C@H](N)[C@H](O)[C@H](C)O1.Cl [DOXORUBICIN HYDROCHLORIDE] | – | 8.9% | – | – | 1600 nM | – | – | – | 0.29 | – | 0.78 | 2000 nM | – | 1700 nM | – | – | – | – | 480 nM | – | Activity [22]: 0.964%; Activity [23]: 18.8%; fold change (FC) (PANC-1 [24]): 1.6
